24 compounds from ChEMBL document CHEMBL4673287, “Synthesis and biological evaluation of novel antipsychotic trans-4-(2-(1,2,4,5-tetrahydro-3H-benzo[d]azepin-3-yl)ethyl)cyclohexan-1-amine derivatives targeting dopamine/serotonin receptor subtypes” (Bioorg Med Chem Lett, 2021) can be followed below.

In data set [1] the target is T1, 5-hydroxytryptamine receptor 1A (Homo sapiens, UniProt P08908).
T1 sequence (P08908 whole entry): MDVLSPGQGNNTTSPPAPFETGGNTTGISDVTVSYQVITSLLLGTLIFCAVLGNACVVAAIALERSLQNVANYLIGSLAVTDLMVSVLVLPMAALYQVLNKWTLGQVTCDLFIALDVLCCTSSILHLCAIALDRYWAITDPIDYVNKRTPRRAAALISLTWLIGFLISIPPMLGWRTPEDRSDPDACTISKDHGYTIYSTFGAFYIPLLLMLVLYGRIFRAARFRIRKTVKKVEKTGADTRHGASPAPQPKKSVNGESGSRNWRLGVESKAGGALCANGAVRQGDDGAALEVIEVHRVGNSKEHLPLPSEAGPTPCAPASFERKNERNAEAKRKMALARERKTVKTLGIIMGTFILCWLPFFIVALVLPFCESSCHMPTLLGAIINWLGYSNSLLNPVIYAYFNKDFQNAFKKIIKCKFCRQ
Description: Displacement of [3H]OH-DPAT from recombinant human 5-HT1A receptor expressed in human HEK293 cells. It is filed as cell-based. Summed up: (§1)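 Eight-concentration displacement curves, two independent experiments in duplicate, value is the mean Ki.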

Data set [2] has as its target T2, D(3) dopamine receptor (Homo sapiens, UniProt P35462). Description: Displacement of [3H]methyl-spiperone from recombinant human D3 receptor expressed in CHO cells. It is filed as cell-based. Background: In a radioligand displacement assay an active substance lowers the binding of a labelled ligand.
The target in data set [3] is T3, D(2) dopamine receptor (Homo sapiens, UniProt P14416). Description: Displacement of [3H]-spiperone from recombinant human D2L receptor expressed in CHO cells. It is filed as cell-based. Summed up:
as §1

Data set [4] has as its target T4, 5-hydroxytryptamine receptor 2A (Homo sapiens, UniProt P28223). In words: Displacement of [3H]ketanserin from recombinant human 5-HT2A receptor expressed in human HEK293 cells at 10 uM relative to control. Type of data set: cell-based.
Data set [5] concerns the target Histamine H1 receptor (Homo sapiens) (UniProt P35367). In words: Displacement of [3H]-pyrilamine from human H1 histamine receptor expressed in human HEK293 cells at 10 uM relative to control. It is filed as cell-based.
The target of data set [6] is Adrenergic receptor alpha-1 (Rattus norvegicus) (UniProt P15823+P23944+P43140). In words: Displacement of [3H]-prazosin from adrenergic alpha1 in rat cerebral cortex at 10 uM relative to control. It is filed as tissue-based.
Data set [7] concerns the target T5, 5-hydroxytryptamine receptor 1A (Homo sapiens) (UniProt P08908).
T5 sequence (whole entry): T1 sequence (P08908 whole entry)
Description: Displacement of [3H]OH-DPAT from recombinant human 5-HT1A receptor expressed in human HEK293 cells at 10 uM relative to control. It is filed as cell-based.

In data set [8] the target is T2, D(3) dopamine receptor. Description: Displacement of [3H]methyl-spiperone from recombinant human D3 receptor expressed in CHO cells at 10 uM relative to control. It is filed as cell-based.
Data set [9] deals with T3, D(2) dopamine receptor. Description: Displacement of [3H]-spiperone from recombinant human D2L receptor expressed in CHO cells at 10 uM relative to control. It is filed as cell-based.
For data set [10], the target named is T4, 5-hydroxytryptamine receptor 2A. In words: Displacement of [3H]ketanserin from recombinant human 5-HT2A receptor expressed in human HEK293 cells. Type of data set: cell-based. Summed up: as §1
A further data set concerns Rattus norvegicus. Description: Antipsychotic activity in orally dosed Sprague-Dawley rat assessed as inhibition of PCP-induced hyperactivity administered 20 mins before PCP stimulation and measured after 1 hr. It is filed as functional, organism-based. The conditions noted are these: dose 1-10 mg/kg, time 80.0 min. In a few lines:
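Male Sprague-Dawley rats dosed orally 20 min before PCP (5 mg/kg) injection. Locomotor activity recorded for 1 h after PCP, read as total travel distance. Mean ± standard error of the mean, n = 8-10 per group.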

Data set [11] can be described thus: Metabolic stability in rat liver microsomes assessed as intrinsic clearance. It is filed as ADME, Microsome. Particulars: read-out: CLH.
The nature of data set [12]: Metabolic stability in human liver microsomes assessed as intrinsic clearance. The conditions noted are these: read-out: CLH. Type of data set: ADME, Microsome. Background: Liver microsomes are a subcellular fraction often used to study metabolism.
The nature of data set [13]: Metabolic stability in rat liver microsomes assessed as half life. It is filed as ADME, Microsome.
A short description of data set [14]: Metabolic stability in human liver microsomes assessed as half life. Type of data set: ADME, Microsome.

By Ki is commonly meant a measure of affinity in units of concentration, obtained from inhibition or displacement. A word on the inhibition: it is the relative decrease from the control value, in per cent. For orientation: half-life means the time in which the quantity being followed falls by half.

T2 sequence (P35462 whole entry): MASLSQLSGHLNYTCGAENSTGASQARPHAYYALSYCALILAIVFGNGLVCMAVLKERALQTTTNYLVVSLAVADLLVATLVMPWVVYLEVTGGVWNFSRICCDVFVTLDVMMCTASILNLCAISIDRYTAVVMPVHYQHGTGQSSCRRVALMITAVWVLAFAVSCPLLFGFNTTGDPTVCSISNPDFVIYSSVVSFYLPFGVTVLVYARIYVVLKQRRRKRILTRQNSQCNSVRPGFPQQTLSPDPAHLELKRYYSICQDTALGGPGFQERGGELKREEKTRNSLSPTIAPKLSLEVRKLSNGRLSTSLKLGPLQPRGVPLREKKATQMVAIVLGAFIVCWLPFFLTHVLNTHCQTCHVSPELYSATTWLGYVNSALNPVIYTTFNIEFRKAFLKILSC
T3 sequence (P14416 whole entry): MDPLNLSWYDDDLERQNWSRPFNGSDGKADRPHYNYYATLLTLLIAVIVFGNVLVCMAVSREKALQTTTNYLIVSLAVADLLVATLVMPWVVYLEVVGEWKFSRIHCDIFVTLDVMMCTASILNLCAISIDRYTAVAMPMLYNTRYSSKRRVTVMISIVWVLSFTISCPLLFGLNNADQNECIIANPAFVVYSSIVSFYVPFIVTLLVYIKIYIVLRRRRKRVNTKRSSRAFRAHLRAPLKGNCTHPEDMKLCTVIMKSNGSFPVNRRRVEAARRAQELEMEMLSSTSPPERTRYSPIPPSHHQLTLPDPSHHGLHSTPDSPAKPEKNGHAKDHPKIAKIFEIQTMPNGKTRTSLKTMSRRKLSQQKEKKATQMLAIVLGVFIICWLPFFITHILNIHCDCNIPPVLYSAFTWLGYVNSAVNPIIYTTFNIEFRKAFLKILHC
T4 sequence (P28223 whole entry): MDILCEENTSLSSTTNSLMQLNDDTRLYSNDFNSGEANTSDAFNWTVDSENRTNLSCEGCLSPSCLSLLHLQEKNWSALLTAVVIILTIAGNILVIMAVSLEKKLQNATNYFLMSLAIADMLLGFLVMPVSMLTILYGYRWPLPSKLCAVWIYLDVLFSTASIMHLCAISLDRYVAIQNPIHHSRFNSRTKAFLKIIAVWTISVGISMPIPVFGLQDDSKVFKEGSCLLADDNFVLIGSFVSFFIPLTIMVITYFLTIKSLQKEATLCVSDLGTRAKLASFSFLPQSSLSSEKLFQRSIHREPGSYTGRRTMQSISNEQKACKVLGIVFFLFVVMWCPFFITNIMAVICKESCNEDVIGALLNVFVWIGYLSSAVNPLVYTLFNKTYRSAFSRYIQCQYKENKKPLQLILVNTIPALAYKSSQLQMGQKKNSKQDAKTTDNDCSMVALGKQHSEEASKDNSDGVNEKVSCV
Sequence of Histamine H1 receptor (Homo sapiens) (P35367 whole entry): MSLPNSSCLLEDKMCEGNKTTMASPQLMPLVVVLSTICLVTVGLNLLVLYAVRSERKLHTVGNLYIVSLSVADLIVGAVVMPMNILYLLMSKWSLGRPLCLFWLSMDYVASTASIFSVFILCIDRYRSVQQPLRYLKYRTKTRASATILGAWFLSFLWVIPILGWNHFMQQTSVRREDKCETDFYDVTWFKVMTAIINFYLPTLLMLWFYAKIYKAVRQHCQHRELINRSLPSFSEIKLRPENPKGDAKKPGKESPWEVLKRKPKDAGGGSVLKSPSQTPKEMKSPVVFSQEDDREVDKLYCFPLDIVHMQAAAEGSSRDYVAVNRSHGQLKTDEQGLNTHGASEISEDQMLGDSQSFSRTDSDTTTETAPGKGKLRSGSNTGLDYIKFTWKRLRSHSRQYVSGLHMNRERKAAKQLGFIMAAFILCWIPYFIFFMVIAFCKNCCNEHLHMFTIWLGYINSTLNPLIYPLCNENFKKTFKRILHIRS

`C[C@H]1CN(CC[C@H]2CC[C@H](NC(=O)[C@@H]3CCCO3)CC2)CCc2ccc(Cl)cc21`: the figures for the Ki (in data set [1]; at D(3) dopamine receptor [2]; on D(2) dopamine receptor [3]) were 98.3 nM, 19.1 nM and 20.6 nM, respectively. In addition, the values for the inhibition in data set [4], in data set [5] and in data set [6] were 69.6%, 32.2% and 36.4%, respectively.

`C[C@H]1CN(CC[C@H]2CC[C@H](N3C(=O)[C@H]4CCCC[C@H]4C3=O)CC2)CCc2ccc(Cl)cc21`: the Ki in data set [1] worked out at 6.6 nM; at D(3) dopamine receptor [2], 9.3 nM; on D(2) dopamine receptor [3], 14.1 nM. Also, the inhibition in data set [4] came out at 76.9%; in data set [5], 86.1%; in [6] it was 63.2%.

In the case of `C[C@H]1CN(CC[C@H]2CC[C@H](N3C(=O)[C@@H]4[C@@H]5CC[C@@H](C5)[C@@H]4C3=O)CC2)CCc2ccc(Cl)cc21`, the Ki stood at 24.9 nM in data set [1], 3.3 nM on D(3) dopamine receptor [2] and 31.6 nM at D(2) dopamine receptor [3]. Also, the inhibition in data set [4] turned out to be 80.8%; in [6], 79.2%.

Consider `C[C@H]1CN(CC[C@H]2CC[C@H](N3C(=O)c4ccccc4C3=O)CC2)CCc2ccc(Cl)cc21`, for which the Ki at D(2) dopamine receptor [3] worked out at 5.8 nM. Also, the inhibition is 36.3% in data set [4]; 82.6% in data set [7]; 82% on D(3) dopamine receptor [8]; 40.8% in data set [5]; 37.2% in data set [6].

Regarding `CC1CN(CC[C@H]2CC[C@H](NC(=O)N(C)C)CC2)CCc2ccc(Cl)cc21` (mixture of isomers), the inhibition in [4] is 19.6%; in data set [7] it was 26.9%; on D(3) dopamine receptor [8], 68%; at D(2) dopamine receptor [9] it was 54.5%; in data set [5], 25.8%; in data set [6] it was 38%.

For `CCN(CC)C(=O)N[C@H]1CC[C@H](CCN2CCc3ccc(Cl)cc3[C@@H](C)C2)CC1`, the figures for the Ki on D(3) dopamine receptor [2] and on D(2) dopamine receptor [3] were 15 nM and 91.1 nM, respectively. Further, the inhibition in data set [4] was 73.6%; in [7], 75.2%; in [5], 69.2%; in data set [6] it was 29.1%.

With `C[C@H]1CN(CC[C@H]2CC[C@H](NC(=O)[C@@H]3CCCN3)CC2)CCc2ccc(Cl)cc21`, the Ki was found to be 74.7 nM in data set [1], 9.5 nM on D(3) dopamine receptor [2] and 25.3 nM on D(2) dopamine receptor [3]. The inhibition is 89% in data set [4], 60.1% in data set [5] and 75.8% in data set [6].

On to `C[C@H]1CN(CC[C@H]2CC[C@H](NC(=O)C3CCCCC3)CC2)CCc2ccc(Cl)cc21`, for which the Ki is 17.5 nM at D(3) dopamine receptor [2] and 99.3 nM at D(2) dopamine receptor [3]. Further, the inhibition in data set [4] came out at 38.2%; in [7], 69.9%; in [5], 36.8%; in data set [6] it was 35.3%.

For the compound `CCN(C)C(=O)N[C@H]1CC[C@H](CCN2CCc3ccc(Cl)cc3[C@@H](C)C2)CC1`, the inhibition constant Ki stood at 36 nM in [1], 7.2 nM on D(3) dopamine receptor [2] and 23.9 nM on D(2) dopamine receptor [3]. Further, the figures for the inhibition in data set [4], in data set [5] and in data set [6] were 85.9%, 49.7% and 43.5%, respectively.

Regarding `C[C@H]1CN(CC[C@H]2CC[C@H](NC(=O)N(C)c3ccccc3)CC2)CCc2ccc(Cl)cc21`, the Ki on D(3) dopamine receptor [2] was found to be 17.2 nM; at D(2) dopamine receptor [3], 189 nM. Also, the inhibition in [4] turned out to be 58.8%; in [7] (filed as antagonist) it was 82.3%; in data set [5], 75%; in data set [6] it was 38.6%.

Consider `C[C@H]1CN(CC[C@H]2CC[C@H](NC(=O)C3CC3)CC2)CCc2ccc(Cl)cc21`, for which the Ki in [1] worked out at 191 nM; at D(3) dopamine receptor [2], 8.2 nM; on D(2) dopamine receptor [3], 9.8 nM. In addition, the results for the inhibition in data set [4], in data set [5] and in data set [6] were 56.6%, 33.2% and 57.6%, respectively.

As for `C[C@H]1CN(CC[C@H]2CC[C@H](N3C(=O)CC4(CCCC4)CC3=O)CC2)CCc2ccc(Cl)cc21`, the Ki in data set [10] turned out to be 16.2 nM; in data set [1], 4.3 nM; at D(3) dopamine receptor [2], 1.2 nM; at D(2) dopamine receptor [3], 12.1 nM. Moreover, the inhibition in [6] turned out to be 60.9%.

For the compound `C[C@H]1CN(CC[C@H]2CC[C@H](N3C(=O)[C@@H]4[C@H](C3=O)[C@@H]3C=C[C@H]4C3)CC2)CCc2ccc(Cl)cc21`, the Ki in data set [1] came to 22.8 nM; on D(3) dopamine receptor [2], 6.9 nM; at D(2) dopamine receptor [3] it was 43.7 nM. Besides, the inhibition in [4] is 82.8%; in data set [6], 74.4%.

With `CN1CCN(C2=Nc3cc(Cl)ccc3Nc3ccccc32)CC1`, the Activity result with Rattus norvegicus is “Dose-dependent effect”.

`C[C@H]1CN(CC[C@H]2CC[C@H](NC(=O)N3CCOCC3)CC2)CCc2ccc(Cl)cc21`: the Ki at D(3) dopamine receptor [2] was 1.8 nM; at D(2) dopamine receptor [3], 2.9 nM. In addition, the inhibition in data set [4] was determined as 50.6%; in data set [7], 86.1%; in [5], 33.3%; in [6] it was 48%.

For `C[C@H]1CN(CC[C@H]2CC[C@H](NC(=O)N(C)C)CC2)CCc2ccc(Cl)cc21`, in the data set on Rattus norvegicus, the Activity entry was “Dose-dependent effect”. The microsomal CLint in data set [11] turned out to be 59.7 µL/min/mg; in data set [12], 42.4 µL/min/mg. For the same compound, the half-life in data set [13] was determined as 23.2 min; in data set [14], 32.7 min. The Ki in data set [10] was 25.6 nM; in [1], 14.5 nM; at D(3) dopamine receptor [2], 0.5 nM; at D(2) dopamine receptor [3] it was 5.9 nM. Further, the inhibition was determined as 59.6% in [5] and 44.1% in data set [6].

Take `C[C@H]1CN(CC[C@H]2CC[C@H](NC(=O)Nc3ccccc3)CC2)CCc2ccc(Cl)cc21`: the figures for the Ki on D(3) dopamine receptor [2] and at D(2) dopamine receptor [3] were 1.5 nM and 2.8 nM, respectively. Besides, the inhibition amounted to 67% in data set [4], 88.2% in [5] (filed as antagonist) and 53.8% in data set [6].

Turning to `C[C@H]1CN(CC[C@H]2CC[C@H](NC(=O)N3CCCC3)CC2)CCc2ccc(Cl)cc21`, the Ki in data set [1] turned out to be 5.3 nM; at D(3) dopamine receptor [2], 1.1 nM; at D(2) dopamine receptor [3] it was 6.3 nM. Moreover, the inhibition worked out at 87.4% in data set [4], 56.8% in [5] and 60.3% in data set [6].

`COc1ccc2c(c1)[C@]13CCCC[C@@H]1[C@H](C2)N(C)CC3` [DEXTROMETHORPHAN]: in [12], the microsomal CLint came out at 59.7 µL/min/mg. Also, the half-life in [14] is 23.2 min.

With `COc1ccc2[nH]c([S+]([O-])Cc3ncc(C)c(OC)c3C)nc2c1` (centres undefined) [OMEPRAZOLE], in [11], the microsomal CLint was determined as 193 µL/min/mg. In addition, the half-life in [13] is 38.5 min.

In the case of `C[C@@H]1CN(CC[C@H]2CC[C@H](NC(=O)N(C)C)CC2)CCc2ccc(Cl)cc21`, the Ki at D(3) dopamine receptor [2] was 195 nM; on D(2) dopamine receptor [3], 290 nM. The inhibition in data set [4] came out at 72%; in [7], 83.9%; in [5] it was 46.5%; in data set [6] it was 48.3%.

Take `C[C@H]1CN(CC[C@H]2CC[C@H](N3C(=O)CCC3=O)CC2)CCc2ccc(Cl)cc21`: the Ki came to 93.4 nM in data set [1] and 191 nM on D(3) dopamine receptor [2]. In addition, the inhibition stood at 47.4% in [4], 79.8% at D(2) dopamine receptor [9], 62.4% in data set [5] and 62.1% in [6].

Consider `CCCC(=O)N[C@H]1CC[C@H](CCN2CCc3ccc(Cl)cc3[C@@H](C)C2)CC1`, for which the Ki on D(3) dopamine receptor [2] came out at 8.1 nM; on D(2) dopamine receptor [3], 84 nM. For the same compound, the inhibition in data set [4] amounted to 52.7%; in data set [7], 81.3%; in data set [5], 27%; in data set [6], 18.7%.

Take `C[C@H]1CN(CC[C@H]2CC[C@H](NC(=O)c3ccco3)CC2)CCc2ccc(Cl)cc21`: the Ki was 10.6 nM in data set [1], 1.8 nM on D(3) dopamine receptor [2] and 19.3 nM on D(2) dopamine receptor [3].
